Source: ChEMBL document CHEMBL1128269, “Synthesis and biological evaluation of NK1 antagonists derived from L-tryptophan” (J Med Chem, 1995)
Values belong to the compound of their own block, whether it stands above or below them.

Assays:
[1] = system: Mustela putorius furo; assay: Effect on heart rate of substance P antagonist was determined as change heart rate in the anesthetized ferret at 3 mg/Kg intravenous bolus; type: functional
Outline: (§1)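 Ferrets anesthetized with sodium pentobarbitone (40 mg/kg ip), maintained with sodium barbitalone (300 mg/kg ip); tracheal cannula with artificial ventilation on room air; femoral artery cannulated for recording, femoral vein for dosing. Rising cumulative iv bolus doses, in distilled water (1 mL/kg) or poly(ethylene glycol) (0.5 mL/kg), with matched vehicle controls. Change in heart rate, mean ± SD of at least three determinations.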

[2] = system: Mustela putorius furo; assay: Effect on heart rate of substance P antagonist was determined as change heart rate in the anesthetized ferret at 0.1 mg/Kg intravenous bolus; type: functional; outline: as §1
[3] = system: Mustela putorius furo; assay: Effect on heart rate of substance P antagonist was determined as change heart rate in the anesthetized ferret at 0.3 mg/Kg intravenous bolus; type: functional; outline: as §1
[4] = system: Mustela putorius furo; assay: Effect on heart rate of substance P antagonist was determined as change heart rate in the anesthetized ferret at 1 mg/Kg intravenous bolus; type: functional; outline: as §1
[5] = system: Mustela putorius furo; assay: Maximum change in the mean arterial blood pressure in the anesthetized ferret of substane P at 0.1 mg/Kg intravenous bolus; type: functional
Outline: (§2)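 Pentobarbitone-induced (40 mg/kg ip), barbitalone-maintained (300 mg/kg ip) ferret anesthesia; trachea cannulated, ventilated with room air; blood pressure recorded via femoral artery, compounds given via femoral vein as rising cumulative iv boluses in distilled water (1 mL/kg) or poly(ethylene glycol) (0.5 mL/kg), matched vehicle controls. Maximum change in mean arterial pressure, mean ± SD, at least three determinations.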

[6] = system: Mustela putorius furo; assay: Maximum change in the mean arterial blood pressure in the anesthetized ferret of substane P at 0.3 mg/Kg intravenous bolus; type: functional; outline: as §2
[7] = system: Mustela putorius furo; assay: Maximum change in the mean arterial blood pressure in the anesthetized ferret of substane P at 1 mg/Kg intravenous bolus; type: functional; outline: as §2
[8] = system: Mustela putorius furo; assay: Maximum change in the mean arterial blood pressure in the anesthetized ferret of substane P at 3 mg/Kg intravenous bolus; type: functional; outline: as §2
[9] = biological target: T1, Substance-P receptor (Homo sapiens, UniProt P25103); assay: Binding affinity against human Tachykinin receptor 1 expressed in CHO cells was measured by its ability to displace [125I]- Tyr-8 substance P.; type: cell-based
[10] = system: Mustela putorius furo; assay: Maximum change in the mean arterial blood pressure in the anesthetized ferret of substance P at 0.1 mg/Kg intravenous bolus; type: functional; outline: as §2
[11] = system: Mustela putorius furo; assay: Maximum change in the mean arterial blood pressure in the anesthetized ferret of substance P at 0.3 mg/Kg intravenous bolus; type: functional; outline: as §2
[12] = system: Mustela putorius furo; assay: Maximum change in the mean arterial blood pressure in the anesthetized ferret of substance P at 1 mg/Kg intravenous bolus; type: functional
Outline: (§3)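 Ferrets were anesthetized with sodium pentobarbitone (40 mg/kg ip), maintained with sodium barbitalone (300 mg/kg ip), tracheally cannulated and ventilated with room air. Blood pressure was recorded via the femoral artery. Rising cumulative iv bolus doses (vehicle: distilled water, 1 mL/kg, or PEG, 0.5 mL/kg) went in via the femoral vein, with vehicle controls. Maximum change in mean arterial pressure is mean ± SD, n≥3.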

[13] = system: Cavia porcellus; assay: Inhibition of substance P-induced dermal plasma extravasation in the guinea pig 1 hr after oral dose; type: functional; conditions: PIG1, Plasma, read-out: ID50 (the source's name)
Outline: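 Guinea pigs were dosed orally 1 h before 0.5 pmol substance P was injected into the dorsal skin. Evans blue was given iv before the challenge. Plasma leakage was quantified from dye levels in the skin around the injection sites, and ID50 was expressed in mg/kg.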

[14] = biological target: Substance-P receptor (Homo sapiens, UniProt P25103, Q165A); assay: Binding affinity against Gln165Ala mutant type human Tachykinin receptor 1 expressed in CHO cells was measured by its ability to displace [125I]- Tyr-8 substance P.; type: cell-based
[15] = biological target: T1, Substance-P receptor; assay: Binding affinity against wild type human Tachykinin receptor 1 expressed in CHO cells was measured by its ability to displace [125I]- Tyr-8 substance P.; type: cell-based
[16] = system: Mustela putorius furo; assay: Maximum change in the mean arterial blood pressure in the anesthetized ferret of substance P at 3 mg/Kg intravenous bolus; type: functional; outline: as §3

T1 sequence (P25103 whole entry): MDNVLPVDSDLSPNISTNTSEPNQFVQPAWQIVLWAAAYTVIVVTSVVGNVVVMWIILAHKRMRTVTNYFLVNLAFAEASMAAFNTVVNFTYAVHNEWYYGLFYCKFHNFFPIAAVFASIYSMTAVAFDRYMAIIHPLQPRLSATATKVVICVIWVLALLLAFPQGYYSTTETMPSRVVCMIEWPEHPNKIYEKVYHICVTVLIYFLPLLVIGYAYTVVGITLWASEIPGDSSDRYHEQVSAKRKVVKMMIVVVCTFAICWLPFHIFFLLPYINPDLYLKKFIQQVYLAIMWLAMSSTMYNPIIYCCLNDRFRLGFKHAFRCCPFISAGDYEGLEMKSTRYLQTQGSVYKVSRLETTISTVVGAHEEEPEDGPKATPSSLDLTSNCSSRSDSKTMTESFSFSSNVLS
Chain of Substance-P receptor (Homo sapiens, UniProt P25103, Q165A) (P25103 whole entry Q165A): as the sequence (P25103 whole entry) above, with Q165A counted along it

IC50 [9]: 3.8 nM
SMILES: O=C(Cc1cnc[nH]1)N[C@@H](Cc1c[nH]c2ccccc12)C(=O)CCc1cc(C(F)(F)F)cc(C(F)(F)F)c1

IC50 [9]: 0.37 nM
SMILES: O=C(CCC1CCNCC1)N[C@@H](Cc1c[nH]c2ccccc12)C(=O)CCc1cc(C(F)(F)F)cc(C(F)(F)F)c1

IC50 [9]: 0.6 nM
SMILES: O=C(CCN1CCCCC1)N[C@@H](Cc1c[nH]c2ccccc12)C(=O)CCc1cc(C(F)(F)F)cc(C(F)(F)F)c1

IC50 [9]: 0.7 nM
SMILES: CN(C)CCCC(=O)N[C@@H](Cc1c[nH]c2ccccc12)C(=O)CCc1cc(C(F)(F)F)cc(C(F)(F)F)c1
ED50 [13]: 4 mg/kg

IC50 [9]: 0.6 nM
SMILES: CN(C)CCCCC(=O)N[C@@H](Cc1c[nH]c2ccccc12)C(=O)CCc1cc(C(F)(F)F)cc(C(F)(F)F)c1

IC50 [14]: 1.4 nM
IC50 [9]: 0.17 nM
IC50 [15]: 0.24 nM
SMILES: O=C(CCCN1CCOCC1)N[C@@H](Cc1c[nH]c2ccccc12)C(=O)CCc1cc(C(F)(F)F)cc(C(F)(F)F)c1

IC50 [9]: 0.3 nM
SMILES: O=C(CCCN1CCCC1)N[C@@H](Cc1c[nH]c2ccccc12)C(=O)CCc1cc(C(F)(F)F)cc(C(F)(F)F)c1

IC50 [9]: 0.47 nM
SMILES: O=C(CCc1ccncc1)N[C@@H](Cc1c[nH]c2ccccc12)C(=O)CCc1cc(C(F)(F)F)cc(C(F)(F)F)c1

The next lines start with the compound.

SMILES: COc1ccccc1CN[C@H]1C2CCN(CC2)[C@H]1C(c1ccccc1)c1ccccc1 [CP-96345]
Change in heart rate [1]: 65
Change in heart rate [2]: 7
Change in heart rate [3]: 13
Change in heart rate [4]: 21
MABP [5]: 11
MABP [6]: 21
MABP [7]: 46
MABP [8]: 63

SMILES: Cc1cc(C)cc(CN(C)C(=O)[C@H](Cc2c[nH]c3ccccc23)NC(=O)c2ccccc2)c1
IC50 [9]: 1030 nM

SMILES: COc1ccccc1CN[C@H]1CCCN[C@H]1c1ccccc1 [CP-99994]
MABP [10]: 10
MABP [11]: 13
MABP [12]: 12
ED50 [13]: 1.6 mg/kg

SMILES: O=C(CCc1cc(C(F)(F)F)cc(C(F)(F)F)c1)[C@H](Cc1c[nH]c2ccccc12)NC(=O)C12CCN(CC1)CC2
Change in heart rate [1]: 1
Change in heart rate [2]: 3
Change in heart rate [3]: 2
Change in heart rate [4]: 1
MABP [10]: 2
MABP [11]: 4
MABP [12]: 18
MABP [16]: 34
ED50 [13]: 1.8 mg/kg
IC50 [14]: 8 nM
IC50 [9]: 0.9 nM
IC50 [15]: 1 nM

SMILES: O=C(Cc1ccncc1)N[C@@H](Cc1c[nH]c2ccccc12)C(=O)CCc1cc(C(F)(F)F)cc(C(F)(F)F)c1
MABP [12]: -20
ED50 [13]: 1.9 mg/kg
IC50 [14]: 10 nM
IC50 [9]: 0.5 nM
IC50 [15]: 0.4 nM

SMILES: CC(=O)N[C@H](COCc1cc(C)cc(C)c1)Cc1c[nH]c2ccccc12
IC50 [9]: 767 nM

SMILES: CN(C)CCC(=O)N[C@@H](Cc1c[nH]c2ccccc12)C(=O)CCc1cc(C(F)(F)F)cc(C(F)(F)F)c1
ED50 [13]: 10 mg/kg

SMILES: O=C(CN1CCOCC1)N[C@@H](Cc1c[nH]c2ccccc12)C(=O)CCc1cc(C(F)(F)F)cc(C(F)(F)F)c1
IC50 [14]: 4 nM
IC50 [9]: 3.5 nM
IC50 [15]: 2 nM

SMILES: FC(F)(F)c1cccc(CO[C@H]2C3CCN(CC3)[C@H]2C(c2ccccc2)c2ccccc2)c1
IC50 [14]: 2100 nM
IC50 [9]: 53 nM
IC50 [15]: 53 nM
